Most compounds without a hit are left out; they make up all but 1.6% or so of the library.
Rpn11 inh = inhibitors of human proteasome Rpn11. O00487. human 26S proteasome, Ub4-pepOG fluorescence polarization; 20S core pre-blocked with epoxomicin. inhibition, % at 20 µM. 0.59% of 360,000 active. AID 588493;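 active = inhibition at 20 µM, scaled to each plate's controls, above about 33%, limit read from the data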
HNF4A DNA FP = change in binding of human HNF4 alpha to DNA; P41235; HNF4a-FITC DNA binding, fluorescence polarization, 1 h; activity change, % at 10 µM; 0.3% of 360,000 active; AID 1224865; in the data active = activity change above about 30%, passing the limit was not always enough
Target sequence (P41235 whole entry, looked up): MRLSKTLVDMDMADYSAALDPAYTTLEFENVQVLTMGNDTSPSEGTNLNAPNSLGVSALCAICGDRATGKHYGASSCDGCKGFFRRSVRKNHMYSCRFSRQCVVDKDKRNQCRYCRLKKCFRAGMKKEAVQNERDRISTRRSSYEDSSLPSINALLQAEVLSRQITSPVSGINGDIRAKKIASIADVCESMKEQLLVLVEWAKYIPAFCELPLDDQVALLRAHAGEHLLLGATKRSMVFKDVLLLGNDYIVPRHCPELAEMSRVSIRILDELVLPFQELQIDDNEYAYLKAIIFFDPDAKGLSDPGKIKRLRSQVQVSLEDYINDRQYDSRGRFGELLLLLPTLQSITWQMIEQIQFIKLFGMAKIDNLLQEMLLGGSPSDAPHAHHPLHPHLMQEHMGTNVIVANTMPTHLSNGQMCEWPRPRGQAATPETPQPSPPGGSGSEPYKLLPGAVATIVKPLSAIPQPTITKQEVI
TPT1 inhibitor = C. albicans TPT1 enzyme inhibition; recombinant caTPT1, FP RNA substrate dephosphorylation; inhibition, % at 5 µM; 0.81% of 300,000 active; AID 1962;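 active = inhibition above the mean of all tested compounds plus 3 SD, set per screening campaign, cut at about 24% in these data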;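 also: plate controls were DMSO alone for no effect and ferristatin control at 100 nM for full effect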
CSN inh = CSN deneddylation inhibition. 0.38% of 360,000 active. Purified CSN, SCF-Nedd8-OG deneddylation, fluorescence polarization. inhibition, % at 12.5 µM. Q92905. AID 651999;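 active = pattern-corrected inhibition above about 35%, with an unprinted fluorescence ratio check between 0.5 and 1.5, limit read from the data, passing the limit was not always enough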;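 also: 0% = enzyme with substrate and 100% = substrate without enzyme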
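Material: human Csn5 produced in HEK293T cells; Input: enzyme 0.24 nM; Reagent: SCFSkp2-Nedd8OG substrate at 10 nM final; Dosing: 12.5 µM compound; Incubation: 90 min reaction at room temperature; Detection: fluorescence polarization of the substrate; Evaluation: % inhibition of substrate cleavage by Csn5; Control set: substrate-only high control, full reaction low control.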
SENP1 FRET inh = blocks the human SENP1 SUMO protease catalytic domain. 0.21% of 360,000 active. recombinant SENP1 catalytic domain, CyPet-SUMO1-YPet FRET cleavage. inhibition, % at 10 µM. Q9P0U3;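 active = inhibition at least 30% at 10 µM, raw YFP signal under a set limit, fluorescence ratio 0.5 to 1.5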;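 also: 0% = enzyme with DMSO and 100% = no enzyme wells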
Target sequence (Q9P0U3 419-644 limits assumed): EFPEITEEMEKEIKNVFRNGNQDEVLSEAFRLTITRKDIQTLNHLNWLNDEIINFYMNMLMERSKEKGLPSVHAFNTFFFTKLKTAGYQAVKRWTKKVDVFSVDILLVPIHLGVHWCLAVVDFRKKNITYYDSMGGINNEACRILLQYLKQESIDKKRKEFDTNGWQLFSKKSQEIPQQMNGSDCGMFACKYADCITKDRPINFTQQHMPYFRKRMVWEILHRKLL
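material = recombinant human SENP1 catalytic domain, His6-tagged | quantity = 20 pM enzyme | reagent = 25 nM SUMO1 FRET substrate | compound dosing = 10 µM single point, 0.5% DMSO | timing = 50 min enzyme reaction, room temperature, light-protected | detection = FRET, CFP and YFP emission | control set = no-enzyme low, enzyme-DMSO high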
Rpn11 confirm = Rpn11 inhibition confirmation, single concentration. shares compounds with Rpn11 inh. purified human 26S proteasome, Ub4-pepOG fluorescence polarization; proteasome pretreated with epoxomicin. inhibition, % at 20 µM. 29% of 1,900 active
MMP-2 inh = blocks human MMP-2, flagging nonselective RPN11 hits. shares compounds with Rpn11 inh. AID 602330. recombinant MMP-2, FRET peptide cleavage fluorescence. 4% of 1,900 active. inhibition, % at 20 µM;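 also: human MMP-2 activated beforehand with APMA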
Thrombin inh = blocks bovine thrombin, flagging nonselective RPN11 hits | shares compounds with Rpn11 inh | bovine thrombin cleavage of Ub4-pepOG, fluorescence polarization | inhibition, % at 20 µM | 13% of 1,900 active;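 active = mean inhibition at least 40% at 20 µM, or signal 3 deviations below plate average, so some actives read negative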;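 also: plate controls were thrombin with DMSO for no effect and buffer wells lacking thrombin for full effect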
An asterisk follows results filed as active; x = not tested or not shown; + = active, no number. Rule as the data show it, unless noted: active = inhibition above about 40%; inactive = the rest.

SMILES	Rpn11 inh	HNF4A DNA FP	TPT1 inhibitor	CSN inh	SENP1 FRET inh	Rpn11 confirm	MMP-2 inh	Thrombin inh
Cc1ccc(C=C(C#N)C(=O)c2ccccc2)cc1	3.0	2.7	x	1.0	-16.6	x	x	x
COc1ccc(Br)cc1C(=O)Nc1cccc(-c2nnc(-c3ccco3)o2)c1	120.9*	48.6*	0.0	114.7*	1.4	31.9	-39.7	1.9
Cc1sc2nc(COC(=O)c3ccc(N4CCCC(C)C4)c([N+](=O)[O-])c3)[nH]c(=O)c2c1C (centres undefined)	0.8	2.6	2.5	-3.1	7.9	x	x	x
Cn1c(=O)oc2cc(S(=O)(=O)NCC3CCCO3)ccc21 (centres undefined)	76.0*	11.3	-3.4	15.3	29.6	21.8	-3.7	19.7
COC(=O)c1ccc(C23CC4(C2)[C@H](CN(Cc2cccnc2)[C@@H]4c2ccccc2)C3c2ccccc2)cc1 (some centres undefined)	44.0*	11.7	5.9	4.4	-7.7	23.7	2.1	19.7
O=C(C1CC(=O)N(c2ccc(Cl)cc2)C1)N1CCN(Cc2ccc3c(c2)OCO3)CC1 (centres undefined)	1.5	-1.6	-1.9	6.2	0.6	x	x	x
COc1ccccc1NC(=O)Cn1c(C)nc2c(sc(=S)n2Cc2ccco2)c1=O	57.9*	2.8	-1.3	-0.1	-3.1	7.3	-36.5	0.7
CCCc1c(C)[nH]c2ccc(C(=O)O)cc2c1=S	98.4*	-68.2	x	48.5*	-2.0	73.7*	10.8	-7.8
O=C(O)C(Cc1ccccc1)N1C(=O)/C(=C/C=C/c2ccco2)SC1=S (centres undefined)	175.0*	-34.2	x	77.0	-6.6	178.3*	36.4	53.5*
Cc1cc(C(=O)NNc2ccc(F)cc2)no1	2.0	-3.5	-2.5	-3.3	0.2	x	x	x
Cc1cn2c(N)c(/C=C3\C=Nc4ccccc43)c(=O)nc2s1	22.4	5.5	-2.2	3.0	-65.5	x	x	x
Cc1ccc(N2C(=O)C3C(C2=O)C(C(=O)c2ccc(Cl)cc2)N2CCCC32)cc1 (centres undefined)	-1.2	2.6	-13.3	-1.7	-34.6	x	x	x
CC(C)(C)NC(=O)c1cc([N+](=O)[O-])ccc1N1CCCCC1	1.8	0.8	7.9	-8.4	2.0	x	x	x
CCOP(=O)(OCC)c1ccc2c(c1)C(=O)c1ccccc1CC2	0.0	-0.3	x	0.8	-1.5	x	x	x
COc1ccc2cc(/C=C3\SC(=S)NC3=O)c(N3CCOCC3)nc2c1	55.0*	24.0	10.9	20.9	42.2	48.2*	24.6	+
O=C1C(=O)N(CC2CCCO2)C(c2ccccc2[N+](=O)[O-])/C1=C(/O)c1ccccc1 (centres undefined)	-0.8	-1.4	-3.0	-0.9	-30.6	x	x	x
O=C(CCNC(=O)c1ccccc1)Nc1ccc(Cl)c(S(=O)(=O)N2CCCCC2)c1	-1.3	-2.0	x	-0.4	1.9	x	x	x
CCOc1ccc(NS(=O)(=O)c2cccc(C(=O)N3CCN(C/C=C/c4ccccc4)CC3)c2)cc1	2.2	-5.3	x	0.7	1.8	x	x	x
COc1ccc(F)cc1S(=O)(=O)NCC(=O)NCc1cc(=O)n(C)c(=O)n1C	-5.7	-0.5	0.1	0.4	0.4	x	x	x
O=C(/C=C/c1cccs1)Nc1ccc(Br)cn1	0.4	1.6	-2.7	11.2	-1.4	x	x	x
COC(=O)c1ccc(C23CC4(C2)[C@H](CN(Cc2cccnc2)[C@@H]4c2ccccc2)C3c2ccc(C(F)(F)F)cc2)cc1 (some centres undefined)	x	x	-1.8	x	x	x	x	x
CC(NCCN(C)C)C(=O)C12CC3CC(CC(C3)C1)C2 (centres undefined)	-1.3	0.1	1.8	3.7	1.6	x	x	x
COc1ccc(Cl)cc1N(CC(=O)NC(C)(C)C)S(=O)(=O)c1ccc(C)c([N+](=O)[O-])c1	1.1	1.4	-3.0	-8.1	1.1	x	x	x
COc1ccccc1N1C(=O)C2C(c3ccc(F)cc3)NN(C(=O)c3ccc(C)cc3)C2C1=O (centres undefined)	2.3	-4.6	-2.0	-2.4	3.1	x	x	x
NC1=NC[C@@H](CC2CCCCC2)N1CCc1cc(C(F)(F)F)cc(C(F)(F)F)c1	71.8*	8.7	x	3.1	-0.4	8.9	-5.9	-22.1
SMILES	Rpn11 inh	HNF4A DNA FP	TPT1 inhibitor	CSN inh	SENP1 FRET inh	Rpn11 confirm	MMP-2 inh	Thrombin inh
Cc1nc(-c2ccc(C(=O)Nc3ccc(F)cc3)cc2)cs1	61.4*	4.9	0.4	5.7	0.5	23.7	-10.9	-7.7
Cc1ccc2nc(NCCCO)[nH]c2c1	40.8*	-5.2	-2.7	-1.3	3.2	-11.2	-34.8	-18.7
CC1CCN(S(=O)(=O)c2cccc(C(=O)Nc3ccccc3)c2)CC1	-3.2	6.2	4.2	3.6	-1.2	x	x	x
O=[N+]([O-])c1cccc(C=NNc2ccccc2)c1	-2.6	-3.5	x	-0.9	0.6	x	x	x
CC(=O)N=c1c(C#N)cc2c(=O)n3ccccc3nc2n1Cc1ccccc1	55.7*	14.9	3.8	29.6	-24.1	-22.2	-37.0	-17.9
COc1cccc2cc(C(=O)Nc3ccc(F)cc3)c(=Nc3ccc(C(=O)O)cc3)oc12	127.5*	-82.7	0.1	25.9	1.0	117.0*	-3.7	-17.3
CC(=O)OCC1OC(n2c(-c3ccc(Cl)cc3)ccc(C#N)c2=S)C(OC(C)=O)C(OC(C)=O)C1OC(C)=O (centres undefined)	43.5*	21.3	x	12.2	-26.4	17.2	-37.9	7.5
Cc1ccsc1/C=C/c1ccc2ccccc2n1	48.2*	23.1	19.6	11.7	-23.4	52.6*	-21.3	21.3
Cc1ccn2c(=O)nc(SCC(=O)N3CCCCC3)nc2c1	3.1	-3.8	-2.3	-1.1	-40.5	x	x	x
COc1ccc(N=C2S/C(=C\c3ccc(C)s3)C(=O)N2CC(C)C)cc1	100.3*	3.2	-1.1	1.9	2.9	-3.5	-3.0	2.6
CC1=CC(=C2N=C(c3ccccc3)OC2=O)C=C(C)O1	51.1*	-0.4	-4.8	61.8*	-45.3	152.4*	-55.7	9.1
COc1ccc(CC(=O)Nc2ccc(-c3nc4cc(C)ccc4o3)c(O)c2)cc1OC	65.7*	12.5	0.9	4.8	-6.3	8.8	-22.8	7.4
FC(F)(F)c1ccc(/C=N/n2c(C3CCCCC3)n[nH]c2=S)cc1	5.3	0.8	-2.5	-4.5	-0.8	x	x	x
CCOC(=O)Cc1csc(NC(=O)c2sc3nc4c(C)cc(C)cc4cc3c2N)n1	47.6*	39.6*	12.1	3.6	5.9	24.4	-17.1	-1.6
Cc1csc(NC(=O)CSc2sc3c(O)cc(=O)[nH]c3c2C#N)n1	39.9	-12.8	3.5	14.8	-11.0	x	x	x
Cc1csc(NC(=O)c2cn3ccccc3n2)n1	8.7	3.5	-0.3	0.3	-1.0	x	x	x
COc1ccc(C2=NC(=O)NC2c2ccc(OC)cc2)cc1 (centres undefined)	38.6*	2.7	-2.4	2.9	-5.5	9.5	-13.5	-6.2
